Among the data in ChEMBL document CHEMBL4840316, “Structure-based screening for the discovery of 1,2,4-oxadiazoles as promising hits for the development of new anti-inflammatory agents interfering with eicosanoid biosynthesis pathways” (Eur J Med Chem, 2021) are Activity values, retold here.

The source made the active and inactive calls. The rule behind the calls is not given here.

For data set [1], the target named is T1, Prostaglandin E synthase (Homo sapiens) (UniProt O14684).
T1 sequence (whole entry): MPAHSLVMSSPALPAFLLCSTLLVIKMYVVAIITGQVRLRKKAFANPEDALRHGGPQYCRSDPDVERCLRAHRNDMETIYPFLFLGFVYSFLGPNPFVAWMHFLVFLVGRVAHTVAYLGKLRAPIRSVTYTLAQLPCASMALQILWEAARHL
The data set can be described thus: Inhibition of mPGES-1 obtained from IL-beta stimulated human A549 cells microsomes assessed as residual activity by measuring conversion of PGH2 to PGE2 at 10 uM by cell-free RP-HPLC method. The conditions noted are these: Microsome. Put shortly: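 Microsomes from A549 cells stimulated with IL-1β (1 ng/ml) for 48 h. Diluted in 0.1 M potassium phosphate pH 7.4 with 2.5 mM glutathione. Pre-incubated 15 min on ice with compound (single 10 µM, or 0.03–10 µM for the curve) or 1% DMSO. 20 µM PGH2 added for 1 min; stopped with FeCl3/citric acid containing 11β-PGE2 standard. PGE2 measured by SPE and RP-HPLC. n = 3.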

Data set [2] has as its target T2, Polyunsaturated fatty acid 5-lipoxygenase (Homo sapiens) (UniProt P09917).
T2 sequence (whole entry): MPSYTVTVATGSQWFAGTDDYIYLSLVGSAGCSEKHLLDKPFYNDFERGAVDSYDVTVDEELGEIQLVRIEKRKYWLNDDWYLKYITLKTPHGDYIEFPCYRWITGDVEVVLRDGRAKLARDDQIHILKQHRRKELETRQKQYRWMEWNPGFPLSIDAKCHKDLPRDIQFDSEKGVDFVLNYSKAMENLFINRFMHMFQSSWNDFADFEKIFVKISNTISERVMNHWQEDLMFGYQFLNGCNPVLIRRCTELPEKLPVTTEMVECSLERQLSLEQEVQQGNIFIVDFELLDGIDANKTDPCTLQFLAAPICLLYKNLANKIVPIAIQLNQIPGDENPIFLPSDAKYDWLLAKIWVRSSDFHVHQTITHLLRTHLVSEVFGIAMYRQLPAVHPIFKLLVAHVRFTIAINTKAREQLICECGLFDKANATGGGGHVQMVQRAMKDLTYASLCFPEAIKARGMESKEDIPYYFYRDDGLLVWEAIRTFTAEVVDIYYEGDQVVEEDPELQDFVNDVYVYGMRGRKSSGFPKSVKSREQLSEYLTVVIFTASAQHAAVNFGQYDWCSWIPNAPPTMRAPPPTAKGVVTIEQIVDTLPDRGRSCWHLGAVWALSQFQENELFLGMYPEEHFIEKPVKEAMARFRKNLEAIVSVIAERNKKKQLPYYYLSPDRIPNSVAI
The data set can be described thus: Inhibition of 5-LO in A23187-stimulated human intact neutrophils assessed as reduction in LTB4/5-HETE formation by measuring residual activity at 10 uM measured after 20 mins by RP-HPLC method. The conditions noted are these: Neutrophil. The data set is classed as tissue-based. In a few lines:
(§1)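 Human neutrophils at 5 × 10^6/mL in PBS with 0.1% glucose and 1 mM CaCl2. Pre-incubated with compound or 0.1% DMSO for 10 min at 37 °C. Stimulated with 2.5 µM A23187, with or without 20 µM AA, for 10 min at 37 °C. Stopped with cold methanol; PGB1 internal standard. LTB4, its trans isomers and 5-HETE quantified by SPE and RP-HPLC; % of control.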

The target of data set [3] is T2, Polyunsaturated fatty acid 5-lipoxygenase (Homo sapiens). The data set can be described thus: Inhibition of 5-LO in A23187/AA-stimulated human intact neutrophils assessed as reduction in LTB4/5-HETE formation by measuring residual activity at 10 uM measured after 20 mins by RP-HPLC method. The conditions noted are these: Neutrophil. The data set is classed as tissue-based. Put shortly:
as §1

Data set [4] shares this target. The data set can be described thus: Inhibition of 5-LO (unknown origin) expressed in Escherichia coli BL21 assessed as residual activity at 10 uM by RP-HPLC method relative to control. In a few lines:
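Human recombinant 5-LO expressed in E. coli BL21 and purified on ATP-agarose. 0.5 µg enzyme in 1 mL PBS + 1 mM EDTA pre-incubated with compound or 0.1% DMSO for 10 min on ice. Reaction started with 20 µM AA and 2 mM CaCl2, run 10 min at 37 °C, stopped with ice-cold methanol. Products analysed; activity as % of control.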

Data set [5] concerns the target T3, Bifunctional epoxide hydrolase 2 (Homo sapiens) (UniProt P34913).
T3 sequence (whole entry): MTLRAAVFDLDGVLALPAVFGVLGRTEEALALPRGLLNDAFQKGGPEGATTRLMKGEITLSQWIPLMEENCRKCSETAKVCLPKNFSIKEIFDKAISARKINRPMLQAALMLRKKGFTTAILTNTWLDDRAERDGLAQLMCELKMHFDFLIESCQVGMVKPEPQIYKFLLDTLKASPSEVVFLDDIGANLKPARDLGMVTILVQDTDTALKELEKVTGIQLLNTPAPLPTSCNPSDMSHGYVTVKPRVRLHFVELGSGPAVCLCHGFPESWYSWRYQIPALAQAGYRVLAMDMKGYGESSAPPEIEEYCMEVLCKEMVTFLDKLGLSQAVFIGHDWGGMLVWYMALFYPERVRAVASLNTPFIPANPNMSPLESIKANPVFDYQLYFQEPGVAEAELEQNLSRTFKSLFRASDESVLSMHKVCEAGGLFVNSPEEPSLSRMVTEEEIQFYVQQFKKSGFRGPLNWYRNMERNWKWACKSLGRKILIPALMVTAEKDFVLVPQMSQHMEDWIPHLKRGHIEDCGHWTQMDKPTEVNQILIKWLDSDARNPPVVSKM
The data set can be described thus: Inhibition of recombinant human sEH expressed in sf9 insect cells assessed as residual activity at 10 uM using PHOME as substrate preincubated for 15 mins followed by substrate addition and measured after 60 mins relative to control. The conditions noted are these: time 75.0 min. In a few lines: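 Human recombinant sEH from baculovirus-infected Sf9 cells, affinity-purified. Diluted in 25 mM Tris pH 7 with 0.1 mg/mL BSA. Pre-incubated 15 min at room temperature with 10 µM compound or 0.1% DMSO. 50 µM PHOME added, run 60 min at room temperature, stopped with ZnSO4. Fluorescence read at ex 330 / em 465 nm.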

The test system of the next data set is Monocyte. The data set can be described thus: Cytotoxicity against human monocyte cells assessed as cell viability at 10 uM measured after 24 hrs by MTT assay. It counts as cell-based. Put shortly:
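Human monocytes isolated from PBMC by adherence, 0.2 × 10^6 per well in buffer. Exposed to 10 µM compound or 0.5% DMSO for 24 h (37 °C, 5% CO2). MTT for 2 h, then SDS lysis (10%, pH 4.5) for 17 h. Absorbance read at 570 nm; viability as % of vehicle, n = 3.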
A general note: Formazan colour is commonly taken as a measure of viable cells.

In a further data set the test system is A549. The data set can be described thus: Cytotoxicity against human A549 cells assessed as cell viability at 10 uM measured after 48 hrs by MTT assay. The data set is classed as cell-based. The note with it: a549, 48 h. Put shortly:
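A549 cells in DMEM + 10% FBS, 2 × 10^4 per well, seeded in triplicate. Exposed to 10 µM compound or 0.1% DMSO for 48 h at 37 °C, 5% CO2. MTT added for 1 h, formazan dissolved in DMSO, absorbance read at 570 nm. Viability given as % of vehicle, n = 3.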

Data set [6] deals with Prostaglandin G/H synthase 1 (Ovis aries) (UniProt P05979). The data set can be described thus: Inhibition of ovine COX-1 assessed as residual activity at 10 uM using arachidonic acid as substrate preincubated for 5 mins by RP-HPLC method relative to control. The note with it: time 10.0 min.
Chain of Prostaglandin G/H synthase 1 (Ovis aries) (P05979 whole entry, looked up): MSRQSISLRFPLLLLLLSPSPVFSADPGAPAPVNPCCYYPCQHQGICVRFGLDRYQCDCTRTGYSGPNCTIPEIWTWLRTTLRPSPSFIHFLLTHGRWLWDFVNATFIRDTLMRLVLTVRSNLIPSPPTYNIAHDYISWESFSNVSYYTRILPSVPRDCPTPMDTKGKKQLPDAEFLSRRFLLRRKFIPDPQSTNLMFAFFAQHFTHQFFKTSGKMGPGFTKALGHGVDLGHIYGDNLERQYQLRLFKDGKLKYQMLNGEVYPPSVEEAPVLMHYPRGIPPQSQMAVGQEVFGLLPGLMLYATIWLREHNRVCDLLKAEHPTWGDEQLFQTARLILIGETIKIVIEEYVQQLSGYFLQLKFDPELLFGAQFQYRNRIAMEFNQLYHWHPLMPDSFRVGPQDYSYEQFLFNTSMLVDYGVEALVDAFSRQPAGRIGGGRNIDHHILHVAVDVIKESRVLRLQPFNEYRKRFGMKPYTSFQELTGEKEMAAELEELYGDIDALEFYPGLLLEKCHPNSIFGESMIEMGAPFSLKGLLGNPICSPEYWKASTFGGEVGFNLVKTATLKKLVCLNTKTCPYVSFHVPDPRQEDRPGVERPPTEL
Data set [7] deals with Mus musculus. The data set can be described thus: Antiinflammatory activity in zymosan-induced CD-1 mouse peritonitis model assessed as reduction in zymosan-induced IL-6 level in peritoneal exudate at 3 mg/kg, ip treated with compound for 30 mins after 4 to 24 hrs zymosan stimulation by ELISA. It counts as functional, organism-based.
Data set [8] relates to Mus musculus. The data set can be described thus: Antiinflammatory activity in zymosan-induced CD-1 mouse peritonitis model assessed as reduction in zymosan-induced neutrophil recruitment at 10 mg/kg, ip treated with compound for 30 mins after 4 hrs zymosan stimulation by ELISA. It counts as functional, organism-based. In a few lines: (§2)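 Male CD-1 mice (10–14 wk, 25–30 g), n = 6/group, injected i.p. with boiled zymosan A (500 mg/kg in PBS). Compound (0.1–10 mg/kg, DMSO/saline 1:3) given i.p. 30 min afterwards. Peritoneal lavage with 2 mL PBS at 4 or 24 h. Total leukocytes counted by automated counter with trypan blue, normalized to exudate. Mean ± S.D.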
A general note: ELISA stands for enzyme-linked immunosorbent assay.

Data set [9] has as its system Mus musculus. The data set can be described thus: Antiinflammatory activity in zymosan-induced CD-1 mouse peritonitis model assessed as reduction in zymosan-induced neutrophil recruitment at 10 mg/kg, ip treated with compound for 30 mins after 24 hrs zymosan stimulation by ELISA. The data set is classed as functional, organism-based. In a few lines: as §2
For data set [10], the system named is Mus musculus. The data set can be described thus: Antiinflammatory activity in zymosan-induced CD-1 mouse peritonitis model assessed as reduction in zymosan-induced IL-1beta level in peritoneal exudate at 3 mg/kg, ip treated with compound for 30 mins after 4 to 24 hrs zymosan stimulation by ELISA. It counts as functional, organism-based.
Data set [11] has as its system Mus musculus. The data set can be described thus: Antiinflammatory activity in zymosan-induced CD-1 mouse peritonitis model assessed as reduction in zymosan-induced TNF-alpha level in peritoneal exudate at 3 mg/kg, ip treated with compound for 30 mins after 4 to 24 hrs zymosan stimulation by ELISA. It counts as functional, organism-based.

Take `N[C@H](c1ccc(O)cc1)c1nc(-c2ccc(-c3ccsc3)cc2)no1`: the values for the Activity in data set [1], in data set [2] and in data set [3] were 67.6%, 47.5% and 50.3%, respectively.
Taken in the same sequence, the figures for `Oc1cccc(-c2nc(-c3ccc(-c4ccsc4)cc3)no2)c1` were 84.1%, greater than 100% and greater than 100%.
For `CC(c1ccc(O)cc1)c1nc(-c2ccc(-c3ccsc3)cc2)no1` (configuration not stated), the Activity is 62.9% in data set [1]; 6.02% in data set [2]; 7.54% in data set [3]; 61.8% in data set [4]; greater than 50% in data set [5]; “Non-Toxic” in the data set with Monocyte. Moreover, the Activity result is “Non-Toxic” with A549 and 22.5% in data set [6].
In the case of `N[C@@H](Cc1ccc(O)cc1)c1nc(-c2ccc(-c3ccsc3)cc2)no1`, the Activity in data set [1] came out at 82.7%; in data set [2], 95%; in data set [3], 74.4%.
Taken in the same sequence, the figures for `CC(=O)N1C[C@H](O)C[C@H]1c1nc(-c2ccc(-c3ccsc3)cc2)no1` were 82.2%, 92.6% and 89.5%.
On to `C[C@@H]1C[C@H]2[C@@H]3CCC4=CC(=O)C=C[C@]4(C)[C@@]3(F)[C@@H](O)C[C@]2(C)[C@@]1(O)C(=O)CO`, for which the outcome in the data set on Mus musculus [7], in the data set with Mus musculus [8], in the data set on Mus musculus [9], in the data set with Mus musculus [10] and in the data set on Mus musculus [11] was Active.
Take `Nc1ccc(O)c(-c2nc(-c3ccc(-c4ccsc4)cc3)no2)c1`: the Activity was found to be 81.9% in data set [1], 84.3% in data set [2] and 29.6% in data set [3].
Taken in the same sequence, the figures for `c1cc(-c2nc(-c3ccc(-c4ccsc4)cc3)no2)c2cc[nH]c2c1` were 63.2%, 59.7% and 99.3%.
Taken in the same sequence, the figures for `CC(N)(Cc1ccc(O)cc1)c1nc(-c2ccc(-c3ccsc3)cc2)no1` (configuration not stated) were 84.7%, 78% and 61.3%.
Consider `OCc1ccc(Cc2nc(-c3ccc(-c4ccsc4)cc3)no2)cc1`, for which the Activity was 93.1% in [1], 73.6% in data set [2] and 65.2% in data set [3].
